Calls of active or inactive are those of the source. The calls are words filed in the database; no cut-off is given here.
Experiments:
518A2 [1] = experiment: Induction of apoptosis in human 518A2 cells assessed as ROS production at 50 uM after 24 hrs by NBT reduction assay relative to control; type: functional
HL-60 [2] = experiment: Induction of apoptosis in human HL60 cells assessed as ROS production at 50 uM after 24 hrs by NBT reduction assay relative to control; type: functional
[3] = Cytotoxicity against human multidrug-resistant MCF7/Topo cells after 72 hrs by MTT assay; type: functional, cell-based
How it was run: (§1)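 MTT read-out. HL-60 seeded at 5 × 10⁵/mL and adherent lines at 5 × 10⁴/mL, precultured 24 h, then exposed to compounds for 72 h at 37 °C, 5% CO₂. MTT final 0.05% (HL-60, 518A2) or 0.1% (others), 2 h. Formazan dissolved in SDS/DMSO/acetic acid; A570 minus A630. Quadruplicates; viability relative to controls; IC50 from four-parameter Hill fit.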

HL-60 [4] = experiment: Induction of apoptosis in human HL60 cells assessed as intact mitochondria at 5 uM after 72 hrs relative to control; type: functional
HT-29 = experiment: Cytotoxicity against human HT-29 cells after 72 hrs by MTT assay; type: functional, cell-based; settings: HT-29, 72 h; how it was run: as §1
[5] = Cytotoxicity against human 518A2 cells after 72 hrs by MTT assay; type: functional, cell-based; settings: 518A2, 72 h; how it was run: as §1
518A2 [6] = experiment: Induction of apoptosis in human 518A2 cells assessed as intact mitochondria at 5 uM after 72 hrs relative to control; type: functional
[7] = Cytotoxicity against human vinblastine-resistant KBV1 cells after 72 hrs by MTT assay; type: functional, cell-based; settings: KB-V1, 72 h; how it was run: as §1
HL-60 [8] = experiment: Cytotoxicity against human HL60 cells after 72 hrs by MTT assay; type: functional, cell-based; settings: HL-60, 72 h; how it was run: as §1
1411HP [9] = experiment: Antitumor activity against human 1411HP cells xenografted in mouse assessed as swelling of tumor at 30 mg/kg, ip after 24 hrs; type: functional, organism-based; set-up: dose 30 mg/kg
How it was run: (§2)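 Mice carried subcutaneous left-flank xenografts from 10 million 1411HP cells in 150 μL PBS. After 4 weeks, two mice with tumors of ~1 cm³ received a single ip dose of 30 mg/kg. Tumors were inspected for swelling and hemorrhage after 24 h. Body weight was recorded twice weekly, and daily during therapy.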

[10] = Cytotoxicity against human cisplatin-resistant 1411HP cells after 96 hrs by SRB assay; type: functional, cell-based
How it was run: (§3)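 Germ cell tumor lines seeded on day 0 at densities ensuring exponential growth, exposed from day 1 to drug at 0.001–10 μM in medium. Surviving cells relative to untreated controls read on day 5 by sulforhodamine B colorimetric assay (96 h exposure). IC50 from four-parameter Hill fit of concentration-response curves.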

[11] = Cytotoxicity against human H12.1 cells after 96 hrs by SRB assay; type: functional, cell-based; how it was run: as §3
Gallus gallus [12] = species: Gallus gallus; experiment: Antiangiogenic activity in vascular system of fertilized chicken embryo assessed as complete degradation of vascular system after 3 days by CAM assay; type: functional, tissue-based
1411HP [13] = experiment: Antitumor activity against human 1411HP cells xenografted in mouse assessed as slow regrowth of tumor at 30 mg/kg, ip single dose
Gallus gallus [14] = species: Gallus gallus; experiment: Antiangiogenic activity in vascular system of fertilized chicken embryo assessed as vessel shrinkage after 24 hrs by CAM assay; type: functional, tissue-based
HL-60 [15] = experiment: Induction of apoptosis in human HL60 cells at 10 uM after 16 hrs by TUNEL assay; type: functional
1411HP [16] = experiment: Antitumor activity against human 1411HP cells xenografted in mouse assessed as intratumoral hemorrhage at 30 mg/kg, ip after 24 hrs; type: functional, organism-based; set-up: dose 30 mg/kg; how it was run: as §2
[17] = Inhibition of tubulin polymerization by fluorescence-based assay; settings: TDE = time-dependent effect
How it was run: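 Purified tubulin polymerization kit, fluorescence-based; polymerization followed as relative fluorescence units at excitation 360 nm and emission 465 nm. Compounds and reference agents tested at 3 μM. Four to five independent experiments.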

Mus musculus [18] = experiment: Toxicity in human 1411HP cells xenografted mouse assessed as body weight change at 20 mg/kg, ip administered on day 16/17 and 35/36; type: organism-based; set-up: dose 20 mg/kg, route intraperitoneal; settings: in vivo
Mus musculus [19] = experiment: Toxicity in human 1411HP cells xenografted mouse at 20 mg/kg, ip qd for 2 days; type: organism-based; set-up: dose 20 mg/kg, route intraperitoneal
How it was run: (§4)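 Subcutaneous flank xenografts were grown from 10 million 1411HP cells in 150 μL PBS. Two mice with tumors of ~2.5 cm³ were dosed ip at 20 mg/kg on 2 consecutive days. Tumor volume was measured by caliper as a² × b × 0.5. Body weight was recorded twice weekly, and daily during therapy.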

Mus musculus [20] = experiment: Toxicity in human 1411HP cells xenografted mouse at 20 mg/kg, ip administered on day 16/17 and 35/36; type: organism-based; set-up: dose 20 mg/kg, route intraperitoneal; settings: in vivo
1411HP [21] = experiment: Antitumor activity against human 1411HP cells xenografted in mouse assessed as prolonged periods of stabilization at 20 mg/kg, ip administered on day 16/17 and 35/36; type: functional, organism-based; set-up: dose 20 mg/kg
Mus musculus [22] = experiment: Toxicity in human 1411HP cells xenografted mouse at 30 mg/kg, ip; type: organism-based; set-up: dose 30 mg/kg, route intraperitoneal; settings: in vivo; how it was run: as §2
1411HP [23] = experiment: Antitumor activity against human 1411HP cells xenografted in mouse assessed as tumor regression at 20 mg/kg, ip qd for 2 days; type: functional, organism-based; set-up: dose 20 mg/kg; how it was run: as §4
1411HP [24] = experiment: Antitumor activity against human 1411HP cells xenografted in mouse assessed as tumor regression at 20 mg/kg, ip administered on day 16/17 and 35/36; type: functional, organism-based; set-up: dose 20 mg/kg
1411HP [25] = experiment: Antitumor activity against human 1411HP cells xenografted in mouse assessed as slow regrowth of tumor at 20 mg/kg, ip qd for 2 days; type: functional, organism-based; set-up: dose 20 mg/kg; how it was run: as §4

SMILES | Activity (518A2 [1]) | Activity (HL-60 [2]) | IC50 [3] | Activity (HL-60 [4]) | IC50 (HT-29) | IC50 [5] | Activity (518A2 [6]) | IC50 [7] | IC50 (HL-60 [8]) | also measured
COc1ccc(-c2c(-c3cc(OC)c(OC)c(OC)c3)ncn2C)cc1N | 1.5% | 2.2% | > 10000 nM | 74% | 64 nM | > 100000 nM | 87% | 300 nM | > 100000 nM | –
COc1ccc(-c2c(-c3cc(Br)c(OC)c(OC)c3)ncn2C)cc1N.Cl.Cl | 3.8% | 1.5% | 340 nM | 66% | 0.02 nM | 6.4 nM | 80% | 200 nM | 0.1 nM | Activity (1411HP [9]): Active; IC50 [10]: 54 nM; IC50 [11]: 22 nM; Activity (Gallus gallus [12]): inactive; Activity (1411HP [13]): Active; Activity (Gallus gallus [14]): inactive; Activity (HL-60 [15]): 60%; Activity (1411HP [16]): Active; inhibition [17]: tde
COc1cc(-c2ncn(C)c2-c2ccc(N(C)C)cc2)cc(Br)c1OC.Cl | 6.7% | 1.6% | – | 63% | 4.3 nM | 860 nM | 82% | – | 0.2 nM | –
COc1ccc(-c2c(-c3cc(Br)c(OC)c(OC)c3)ncn2C)cc1F.Cl | 3.9% | 1.4% | – | 60% | 510 nM | 66 nM | 89% | – | 9700 nM | –
COc1cc(-c2ncoc2-c2ccc(N(C)C)cc2)cc(N)c1OC.Cl | 3.3% | 1.4% | – | 62% | > 15000 nM | 110 nM | 82% | – | 0.9 nM | –
COc1ccc(/C=C\c2cc(OC)c(OC)c(OC)c2)cc1O [COMBRETASTATIN A4] | – | – | 500 nM | – | 3600 nM | 18 nM | – | 0.4 nM | 0.1 nM | –
COc1cc(-c2ncn(C)c2-c2ccc3c(Cl)cn(C)c3c2)cc(N)c1OC.Cl | 6.4% | 1.6% | 3.8 nM | 60% | 14 nM | 3100 nM | 77% | 160 nM | 0.04 nM | –
COc1ccc(-c2c(-c3cc(Cl)c(OC)c(OC)c3)ncn2C)cc1F.Cl | 4.8% | 1.6% | – | 55% | 530 nM | 400 nM | 84% | – | > 10000 nM | –
COc1ccc(-c2c(-c3cc(Cl)c(OC)c(OC)c3)ncn2C)cc1N.Cl.Cl | 4.4% | 1.8% | 320 nM | 65% | 0.06 nM | 62 nM | 80% | 400 nM | 0.2 nM | Activity (1411HP [9]): Active; Activity (Mus musculus [18]): Non-toxic; IC50 [10]: 60 nM; IC50 [11]: 30 nM; Activity (Mus musculus [19]): Non-toxic; Activity (Gallus gallus [12]): Active; Activity (Mus musculus [20]): Non-toxic; Activity (1411HP [21]): Active; Activity (Gallus gallus [14]): Active; Activity (Mus musculus [22]): Non-toxic; Activity (HL-60 [15]): 60%; Activity (1411HP [23]): Active; Activity (1411HP [24]): Active; Activity (1411HP [25]): Active; Activity (1411HP [16]): Active; inhibition [17]: tde
COc1ccc(-c2c(-c3cc(N)c(OC)c(OC)c3)ncn2C)cc1F.Cl | 1.4% | 1.2% | – | 90% | > 50000 nM | > 10000 nM | 98% | – | > 10000 nM | –
COc1cc(-c2ncn(C)c2-c2ccc(N(C)C)cc2)cc(Cl)c1OC.Cl | 6% | 2.4% | – | 61% | 0.2 nM | 2300 nM | 80% | – | 0.02 nM | –
COc1ccc(-c2ocnc2-c2cc(N)c(OC)c(OC)c2)cc1N.Cl | 3.5% | 1.5% | 1.23 nM | 62% | 57 nM | 2 nM | 85% | 0.01 nM | 3.8 nM | Activity (Gallus gallus [12]): inactive; Activity (Gallus gallus [14]): inactive; Activity (HL-60 [15]): 60%
COc1ccc(-c2c(-c3cc(N)c(OC)c(OC)c3)ncn2C)cc1O.Cl | 1.8% | 1.1% | – | 76% | > 100000 nM | 2800 nM | 94% | – | 4600 nM | –

— ChEMBL document CHEMBL1250515, “4-(3-Halo/amino-4,5-dimethoxyphenyl)-5-aryloxazoles and -N-methylimidazoles that are cytotoxic against combretastatin A resistant tumor cells and vascular disrupting in a cisplatin resistant germ cell tumor model” (J Med Chem, 2010)
